Only some compounds are listed: those with a hit (about 1.9% of all), similar ones and a draw of the others.
Rce1 inh: yeast Rce1p protease inhibitors, primary screen, biochemical, fluorescence, cell-free homogeneous; yeast membranes, quenched prenylated peptide cleavage fluorescence; calls only; 0.27% of 290,000 active;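 active = fall in fluorescence gain of 50% or more versus controls, with final raw signal at or below 3038400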
TbMetRS inhib: T. brucei MetRS inhibitors, primary screen, biochemical, luminescence. 0.4% of 360,000 active. inhibition, % at 11.9 µM. purified T. brucei MetRS, ATP depletion, Kinase-Glo luminescence. AID 624268, 2012. methionyl-tRNA synthetase (Trypanosoma brucei brucei);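 active = inhibition above a per-plate cutoff of the control wells' mean inhibition plus 3 SD, cut at about 5.5% in these data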
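assay system = parasite MetRS enzyme | timing = 15 min preincubation, 2 h reaction, all 25 °C | evaluation = percent inhibition relative to median high and low control wells | medium = HEPES buffer containing pyrophosphatase, BSA, spermine, DTT | compound = single dose, 11.9 µM final nominal, 0.9% final DMSO | detection = Kinase-Glo luminescence, ATP depletion format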
HCV core dimer: inhibitors of HCV core protein dimerization, primary screen, biochemical, TR-FRET, high-throughput; 0.33% of 300,000 active; TR-FRET GST/Flag-core106 dimerization, 1536-well; AID 1899, 2009; inhibition, % at 5 µM;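 active = inhibition above the mean of all tested compounds plus 3 SD, set per screening campaign, cut at about 45% in these data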
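assay system = GST-tagged and Flag-tagged HCV core protein residues 1-106 | controls = unlabelled core106 and no-GST-core106 wells | incubation = compound-protein-antibody incubation 4 h at 22.5 °C | probe or stimulus = Eu donor and XL665 acceptor anti-tag antibodies | read-out = % inhibition based on acceptor/donor emission ratio | signal = TR-FRET 671 and 617 nm emission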
Pemphigus Ab inh: inhibitors of pemphigus antibody binding to DSG3, primary screen, biochemical, bead-based, flow cytometry, scFv-GFP; 0.48% of 310,000 active; DSG3-coupled beads, scFv-anti-DSG3-GFP binding; stronger effect = lower value; binding (percent of control), % at 10 µM; AID 588358, 2011;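 active = binding more than 3 SD below its plate's average and above zero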;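 note: hits lower antibody fragment binding to DSG3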
NadD block: inhibitors of S. aureus NadD, primary screen, biochemical, colorimetric, uHTS; inhibition, % at 20 µM; AID 602399, 2012; 0.78% of 360,000 active; purified NadD enzyme, colorimetric absorbance read-out; Nicotinate-nucleotide adenylyltransferase NadD (Staphylococcus aureus N315); in the data active = inhibition above about 26%
Tb MetRS conf: T. brucei MetRS inhibitors, confirmation, biochemical, luminescence. shares compounds with TbMetRS inhib. T. brucei MetRS enzyme, luminescence (ATP depletion). inhibition, % at 11.9 µM. 93% of 1,400 active. AID 624412, 2012; in the data active = inhibition above about 7%
Jurkat tox: Jurkat T cell cytotoxicity, cytotoxicity control for T. brucei MetRS inhibitor project, luminescence, high throughput; shares compounds with TbMetRS inhib; 12% of 1,400 active; Jurkat cells viability, ATP luminescence; inhibition, % at 8.3 µM; in the data active = inhibition above about 15%
TbMetRS FP orth: T. brucei MetRS inhibitors, orthogonal assay for T. brucei MetRS inhibitor project, biochemical, fluorescence polarization | inhibition, % at 11.9 µM | purified T. brucei MetRS | shares compounds with TbMetRS inhib | 44% of 1,400 active; in the data active = inhibition above about 17%
Of the large screens only hits and unclear results are named; the others gave an inactive call (follow-up assays come after a bar, where shown).

COc1ccccc1NC(=O)c1nnn(CC(=O)Nc2cccc(SC)c2)c1N	TbMetRS inhib 6.0 (no result: Rce1 inh) | Tb MetRS conf 7.6 | Jurkat tox inactive | TbMetRS FP orth inactive
CCn1c(NCc2cc(OC)ccc2OC)nc2ccccc21	TbMetRS inhib 9.8 | Tb MetRS conf 20.1 | Jurkat tox inactive | TbMetRS FP orth inactive
COc1cccc(C2c3[nH]c4ccccc4c3C[C@H]3C(=O)N(C)CC(=O)N23)c1 (some centres not stated)	TbMetRS inhib 15.9 | Tb MetRS conf 30.9 | Jurkat tox inactive | TbMetRS FP orth inactive
O=C(c1ccc2c(c1)OCO2)N(Cc1cccs1)C1(C(=O)NC2CCCCC2)CCCCC1	none
Cc1ccc2nc(C3CCCN(C(=S)Nc4ccccc4C)C3)[nH]c2c1 (configuration not stated)	TbMetRS inhib 6.8 | Tb MetRS conf 46 | Jurkat tox inactive | TbMetRS FP orth 22
N#Cc1c(NCCCO)nc(NCc2ccccc2)c2c1CCN(Cc1ccccc1)C2	TbMetRS inhib 42.0 | Tb MetRS conf 35.6 | Jurkat tox inactive | TbMetRS FP orth 19.1
COc1ccc2c(=O)c(Oc3ccc(C(=O)O)cc3)c(C(F)(F)F)oc2c1	none
Cn1c(SCc2ccccc2)nnc1-c1c[nH]c2ccccc12	TbMetRS inhib 8.3 | Tb MetRS conf 18.9 | Jurkat tox inactive | TbMetRS FP orth inactive
CN(C)c1nc(N)c([N+](=O)[O-])c(NCC2CCCO2)n1 (configuration not stated)	none
Nc1nonc1-n1nnc(C(=O)N/N=C/c2cccc(Cl)c2)c1CSc1ccccc1	none (no result: Rce1 inh)
O=C(CSc1n[nH]c(-c2ccc(Br)cc2)n1)NC1CCCC1	TbMetRS inhib 12 (no result: Rce1 inh, HCV core dimer, Pemphigus Ab inh) | Tb MetRS conf 41 | Jurkat tox inactive | TbMetRS FP orth inactive
CCNC(=S)N1CCc2cc(OC)c(OC)cc2C1COc1ccccc1OC (configuration not stated)	none
COc1ccc(C(=O)NCCS(=O)(=O)N2CCC3(CC2)OCCO3)cc1	none
O=C(c1cc([N+](=O)[O-])ccc1Cl)N1CCN(Cc2ccc3c(c2)OCO3)CC1	none
Cc1ccccc1SC1CCN(C(=O)C2CCC(=O)N(C3CC3)C2)CC1 (configuration not stated)	none
O=C(Nc1cc(F)ccc1F)c1ccc(-n2cncn2)c([N+](=O)[O-])c1	TbMetRS inhib 36 | Tb MetRS conf 57 | Jurkat tox inactive | TbMetRS FP orth 33
Cc1ncc([N+](=O)[O-])n1CC(=O)Nc1ccc(Br)cc1	TbMetRS inhib 6.1 | Tb MetRS conf 14 | Jurkat tox inactive | TbMetRS FP orth inactive
CO[C@@H]1CN(C)C(=O)c2cc(NC(=O)Nc3cc(F)ccc3F)ccc2OC[C@H](C)N(C(=O)c2cnccn2)C[C@@H]1C	TbMetRS inhib 6.2 (no result: Rce1 inh, HCV core dimer, Pemphigus Ab inh, NadD block) | Tb MetRS conf 14 | Jurkat tox inactive | TbMetRS FP orth inactive
Cc1ccc(NC(=O)NC2CCN(CC(=O)Nc3nccs3)CC2)cc1	none (no result: Rce1 inh)
O=C1[C@@H]2Cc3c([nH]c4ccccc34)C(c3cccc(Br)c3)N2C(=O)CN1C1CCN(Cc2ccccc2)CC1 (some centres not stated)	TbMetRS inhib 41.4 | Tb MetRS conf 54.1 | Jurkat tox inactive | TbMetRS FP orth 27.8
Oc1ccc(/C=N/Nc2ccnc3cc(Cl)ccc23)c(O)c1	TbMetRS inhib 14.4 | Tb MetRS conf 21.5 | Jurkat tox 55.5 | TbMetRS FP orth 46.5
CC(C)Cc1nnc(NC(=O)Nc2ccccc2)s1	TbMetRS inhib 16 (no result: Pemphigus Ab inh) | Tb MetRS conf 32 | Jurkat tox inactive | TbMetRS FP orth inactive
CC(=O)c1cc2c(ccc3ccccc32)oc1=O	none (no result: HCV core dimer)
CC(C)COC(=O)Nc1nnc(Cc2ccccc2)s1	TbMetRS inhib 10 | Tb MetRS conf inactive | Jurkat tox inactive | TbMetRS FP orth inactive
O=C(Nc1ccc(F)c(F)c1)c1ccc(-n2cncn2)c([N+](=O)[O-])c1	TbMetRS inhib 37 (no result: Rce1 inh, HCV core dimer) | Tb MetRS conf 58 | Jurkat tox inactive | TbMetRS FP orth 29
CCOC(=O)CSc1nc2sc(C)c(C)c2c(=O)n1C	none (no result: Pemphigus Ab inh)
COC(=O)c1cn(CC(=O)N2C(C)CCCC2C)c2ccccc12 (configuration not stated)	none
O=C(NN1C(=O)/C(=C/c2ccc(O)cc2)SC1=S)c1ccccc1O	TbMetRS inhib 44 | Tb MetRS conf 58 | Jurkat tox inactive | TbMetRS FP orth 33
O=C1CN(C(=O)NCC(=O)N[C@H](C(=O)O)c2ccccc2)c2ccccc2N1	none
Cc1nnc(NCc2cccc(Cl)c2)c2ccccc12	TbMetRS inhib 12 | Tb MetRS conf 19 | Jurkat tox inactive | TbMetRS FP orth inactive
O=C(NCc1nc2ccccc2[nH]1)C1=C[C@@H](c2csc3ccccc23)C[C@@H](OCCCCO)O1	TbMetRS inhib 72.2 | Tb MetRS conf 100.9 | Jurkat tox inactive | TbMetRS FP orth 77.2
O=S(=O)(c1ccc2nc(SCc3ccc(Cl)cc3)[nH]c2c1)N1CCOCC1	TbMetRS inhib 12 | Tb MetRS conf 18 | Jurkat tox inactive | TbMetRS FP orth 19
CCCn1c2ccccc2c2cnn(CC(=O)NC3CCCCC3)c(=O)c21	none
CCCCOCCCNc1ncnc2c1[nH]c1ccccc12	TbMetRS inhib 93 | Tb MetRS conf 106 | Jurkat tox 44 | TbMetRS FP orth 95
O=C(COC(=O)CCCOc1ccc(Cl)cc1Cl)Nc1cccc(Cl)c1	TbMetRS inhib 31.4 (no result: Pemphigus Ab inh) | Tb MetRS conf 44.9 | Jurkat tox inactive | TbMetRS FP orth 48.9
COC(=O)c1cn(Cc2cccnc2)c(=O)c2ccccc12	none
COc1ccccc1NC(=O)c1nnn(CC(=O)Nc2ccccc2)c1N	none (no result: Rce1 inh, Pemphigus Ab inh)
C[C@@H]1C=C(C(=O)NCc2nc3ccccc3[nH]2)O[C@H](OCc2ccc(CO)cc2)C1	TbMetRS inhib 69.1 | Tb MetRS conf 95.9 | Jurkat tox inactive | TbMetRS FP orth 72.0
COc1cc(/C=N/NC(=O)c2cc(-c3c(C)nn(-c4ccccc4)c3C)n[nH]2)ccc1O	none
